According to ChEMBL document CHEMBL4321820, “Identification and Optimization of Mechanism-Based Fluoroallylamine Inhibitors of Lysyl Oxidase-like 2/3” (J Med Chem, 2019):
The source made the active and inactive calls. The rule behind the calls is not given here.

Columns and labels:
Lysyl oxidase homolog 2 = target: T1, Lysyl oxidase homolog 2 (Homo sapiens, UniProt Q9Y4K0); experiment: Inhibition of recombinant human C-terminal His-tagged […] (1-774 residues) expressed in mouse myeloma cells using putrescine as substrate preincubated with enzyme for 30 mins followed by substrate addition and measured every 2.5 mins for 30 mins by Amplex-Red oxidation assay; conditions: read-out: pIC50 (converted)
T1 sequence (Q9Y4K0 whole entry): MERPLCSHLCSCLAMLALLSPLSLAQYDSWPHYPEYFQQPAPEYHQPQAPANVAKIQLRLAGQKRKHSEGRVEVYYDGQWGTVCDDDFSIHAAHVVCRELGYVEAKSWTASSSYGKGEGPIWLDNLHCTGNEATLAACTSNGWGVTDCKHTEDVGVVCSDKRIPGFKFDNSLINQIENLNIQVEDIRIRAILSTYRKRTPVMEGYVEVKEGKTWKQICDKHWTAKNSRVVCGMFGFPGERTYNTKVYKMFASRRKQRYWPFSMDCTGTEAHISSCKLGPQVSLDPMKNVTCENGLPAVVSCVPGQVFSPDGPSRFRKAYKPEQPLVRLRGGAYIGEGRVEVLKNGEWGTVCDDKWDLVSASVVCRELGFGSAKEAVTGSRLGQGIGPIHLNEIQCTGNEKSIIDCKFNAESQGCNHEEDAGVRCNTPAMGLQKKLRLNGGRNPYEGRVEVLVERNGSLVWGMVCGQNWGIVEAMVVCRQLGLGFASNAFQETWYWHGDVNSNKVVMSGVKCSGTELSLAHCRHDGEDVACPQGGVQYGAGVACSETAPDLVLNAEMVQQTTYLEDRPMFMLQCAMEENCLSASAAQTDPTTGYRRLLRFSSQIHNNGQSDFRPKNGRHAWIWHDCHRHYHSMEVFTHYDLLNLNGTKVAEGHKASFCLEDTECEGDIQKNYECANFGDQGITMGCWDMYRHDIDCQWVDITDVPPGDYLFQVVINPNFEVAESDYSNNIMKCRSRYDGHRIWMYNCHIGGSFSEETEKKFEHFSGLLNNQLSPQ
How it was run: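 LOXL2 enzyme preincubated with compound for 30 min at 37 °C, then Amplex Red (120 µM) / HRP (1.5 U/mL) mix containing 5 mM putrescine added. Buffer: 1.2 M urea, 50 mM sodium borate, pH 8.2. H2O2 fluorescence (ex 565/em 590) read every 2.5 min for 30 min at 37 °C; BAPN 100 µM as positive control; n≥2.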

[1] = target: T2, Amine oxidase [copper-containing] 3 (Homo sapiens, UniProt Q16853); experiment: Inhibition of recombinant human SSAO using benzylamine as substrate preincubated with enzyme for 30 mins followed by substrate addition and measured every 2.5 mins for 30 mins by Amplex-Red oxidation assay; conditions: read-out: pIC50 (converted)
T2 sequence (Q16853 whole entry): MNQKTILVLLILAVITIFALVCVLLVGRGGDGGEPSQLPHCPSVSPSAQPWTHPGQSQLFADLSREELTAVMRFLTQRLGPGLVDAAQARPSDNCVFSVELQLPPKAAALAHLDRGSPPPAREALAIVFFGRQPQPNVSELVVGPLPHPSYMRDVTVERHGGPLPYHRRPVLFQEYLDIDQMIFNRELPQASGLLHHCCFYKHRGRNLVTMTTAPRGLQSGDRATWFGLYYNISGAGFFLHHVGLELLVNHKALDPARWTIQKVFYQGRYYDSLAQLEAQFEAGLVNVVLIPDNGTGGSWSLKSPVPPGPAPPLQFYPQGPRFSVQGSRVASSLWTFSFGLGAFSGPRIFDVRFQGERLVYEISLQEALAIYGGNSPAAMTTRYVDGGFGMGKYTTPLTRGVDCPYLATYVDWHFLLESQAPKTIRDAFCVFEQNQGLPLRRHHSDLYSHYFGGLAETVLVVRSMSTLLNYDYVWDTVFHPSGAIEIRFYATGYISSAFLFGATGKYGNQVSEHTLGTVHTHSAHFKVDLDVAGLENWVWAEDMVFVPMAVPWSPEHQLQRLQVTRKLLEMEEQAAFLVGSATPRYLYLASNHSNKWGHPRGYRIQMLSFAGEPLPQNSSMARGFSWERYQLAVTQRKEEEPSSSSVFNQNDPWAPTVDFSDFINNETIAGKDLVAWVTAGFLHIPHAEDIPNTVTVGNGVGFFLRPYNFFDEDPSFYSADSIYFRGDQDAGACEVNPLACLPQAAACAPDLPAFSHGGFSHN

[2] = target: T3, Amine oxidase [flavin-containing] B (Homo sapiens, UniProt P27338); experiment: Inhibition of recombinant human MAOB expressed in baculovirus infected in BTI cells using benzylamine as substrate preincubated with enzyme for 30 mins followed by substrate addition and measured every 2.5 mins for 30 mins by Amplex-Red oxidation assay; conditions: human, 0.5 h
T3 sequence (P27338 whole entry): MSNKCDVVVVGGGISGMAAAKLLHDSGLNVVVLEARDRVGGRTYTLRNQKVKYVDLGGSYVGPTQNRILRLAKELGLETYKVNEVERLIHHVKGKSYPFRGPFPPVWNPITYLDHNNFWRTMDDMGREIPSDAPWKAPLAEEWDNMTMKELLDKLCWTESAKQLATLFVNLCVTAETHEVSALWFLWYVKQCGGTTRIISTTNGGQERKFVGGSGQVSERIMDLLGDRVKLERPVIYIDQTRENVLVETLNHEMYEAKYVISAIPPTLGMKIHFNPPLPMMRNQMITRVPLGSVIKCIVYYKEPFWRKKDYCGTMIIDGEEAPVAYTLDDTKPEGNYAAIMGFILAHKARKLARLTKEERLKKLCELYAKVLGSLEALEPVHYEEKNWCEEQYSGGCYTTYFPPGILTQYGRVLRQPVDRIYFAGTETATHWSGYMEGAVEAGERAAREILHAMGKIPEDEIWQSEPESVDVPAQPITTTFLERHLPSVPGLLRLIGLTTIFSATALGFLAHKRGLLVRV

[3] = Metabolic stability of the compound in dog plasma assessed as SSAO/plasma amine oxidase-mediated compound oxidation preincubated with SSAO/primary amine oxidase inhibitor, semicarbazide followed by incubation with compound and measured after 1 hr; type: ADME, Canis lupus familiaris
Protein-lysine 6-oxidase = target: T4, Protein-lysine 6-oxidase (Bos taurus, UniProt P33072); experiment: Inhibition of LOX in bovine aorta using putrescine as substrate preincubated with enzyme for 30 mins followed by substrate addition and measured every 2.5 mins for 30 mins by Amplex-Red oxidation assay; type: tissue-based; conditions: read-out: pIC50 (converted)
T4 sequence (P33072 whole entry): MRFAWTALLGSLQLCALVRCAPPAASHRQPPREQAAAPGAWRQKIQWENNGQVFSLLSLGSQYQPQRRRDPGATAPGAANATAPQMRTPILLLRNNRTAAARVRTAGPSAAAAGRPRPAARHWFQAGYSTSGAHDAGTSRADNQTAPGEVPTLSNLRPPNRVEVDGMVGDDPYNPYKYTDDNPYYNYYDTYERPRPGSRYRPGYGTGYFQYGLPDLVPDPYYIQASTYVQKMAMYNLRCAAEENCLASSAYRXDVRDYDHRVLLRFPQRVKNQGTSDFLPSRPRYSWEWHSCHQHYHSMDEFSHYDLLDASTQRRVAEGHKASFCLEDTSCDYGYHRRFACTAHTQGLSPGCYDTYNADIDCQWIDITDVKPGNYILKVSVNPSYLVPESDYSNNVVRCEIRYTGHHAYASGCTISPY
How it was run: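 LOX extracted from calf aorta after PBS washing with 4 M urea/50 mM borate pH 8.2, concentrated on 10 kDa filters into 1.2 M urea/borate with protease inhibitors. Preincubated 30 min at 37 °C with compound, then Amplex Red/HRP with 10 mM putrescine; fluorescence read every 2.5 min for 30 min.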

[4] = tested on: SSAO/plasma amine oxidase; experiment: Metabolic stability of the compound in dog plasma assessed as SSAO/plasma amine oxidase-mediated compound oxidation by measuring parent compound remaining after 1 hr; type: ADME, Canis lupus familiaris; conditions: read-out: Stability
How it was run: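 Compound incubated in dog plasma; percentage of parent compound remaining measured after 1 hour.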

Mus musculus [5] = experiment: Antifibrotic activity in CCl4-induced BALB/c mouse model of liver fibrosis assessed as liver fibrosis area at 2 mg/ml, po administered every 2 day for 6 weeks by picro-sirius red staining based microscopy; type: functional, organism-based
How it was run: (§1)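 Female BALB/c mice given CCl4 i.p. (1 mL/kg of 25% CCl4 in olive oil) twice weekly for 6 weeks, killed 48 h after the last dose. The 2 mg/mL treatment was given in drinking water ad libitum, changed every second day, for 6 weeks (n=15). One liver lobe was formalin-fixed and stained for Picro Sirius Red or α-SMA. Slides were scanned at 20X. Fibrotic area is given as % of total liver area, mean ± SEM. One-way ANOVA with Dunnett's test vs CCl4 + vehicle.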

Mus musculus [6] = experiment: Increase in plasma ALT level in CCl4-induced BALB/c mouse model of liver fibrosis at 2 mg/ml, po administered every 2 day for 6 weeks; type: ADME, organism-based; conditions: in vivo
How it was run: (§2)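 Female BALB/c mice given CCl4 i.p. (1 mL/kg of 25% CCl4 in olive oil) twice weekly for 6 weeks, killed 48 h after the last dose. The 2 mg/mL treatment was given in drinking water ad libitum, changed every second day, for 6 weeks (n=15). ALT and AST were measured in plasma.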

Mus musculus [7] = experiment: Antifibrotic activity in CCl4-induced BALB/c mouse model of liver fibrosis assessed as reduction in liver fibrosis area at 2 mg/ml, po administered every 2 day for 6 weeks by alpha-SMA staining based microscopy; type: functional, organism-based; how it was run: as §1
Mus musculus [8] = experiment: Increase in plasma AST level in CCl4-induced BALB/c mouse model of liver fibrosis at 2 mg/ml, po administered every 2 day for 6 weeks; type: ADME, organism-based; conditions: in vivo; how it was run: as §2

Structure (SMILES)	IC50 (Lysyl oxidase homolog 2)	IC50 [1]	pIC50 [2]	Stability [3]	IC50 (Protein-lysine 6-oxidase)	remaining at 1 h [4]	inhibition (Mus musculus [5])	Activity (Mus musculus [6])	inhibition (Mus musculus [7])	Activity (Mus musculus [8])
CN(C)S(=O)(=O)c1ccc(OCc2cn(C/C(F)=C/CN)nn2)c(Cl)c1.Cl	0.02 µM	> 31.6 µM	Not Active	Stable	0.794 µM	0%				
N#CCCN					2 µM		inactive	Toxic	Active	Toxic
